ChEMBL document CHEMBL1128747, “Phosphinic acid analogues of GABA. 1. New potent and selective GABAB agonists” (J Med Chem, 1995)

Tests used:
[1] = target: GABA-A receptor; anion channel; experiment: Inhibition of [3H]muscimol binding to GABA-A receptor of rat cortex; format: tissue-based
Rattus norvegicus [2] = experiment: Deterioration of rotarod performance of rats 1-2 hour after subcutaneous administration of compound; format: functional, organism-based
Rattus norvegicus [3] = experiment: Deterioration of rotarod performance of rats 0.5-1 hour after subcutaneous administration of compound; format: functional, organism-based
Procedure, shortened: (§1)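 Male Sprague-Dawley rats (120-140 g), eight per dose. Compound is dissolved in water and given orally (5 mL/kg) or subcutaneously into the neck (2 mL/kg). Rats are pre-trained to stay 300 s on an 11 rpm, 6 cm cylinder. Time on the rod (maximum 300 s) is recorded at 0.5-1 h after sc or 1.5-2 h after po dosing. EC50 is the dose in µmol/kg at which 50% fall off within ≤150 s, estimated by Probit.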

[4] = Inhibition of [3H]- 5-HT binding to 5-hydroxytryptamine 1 receptor at 10e-5 M
[5] = target: T1, Serotonin 2 (5-HT2) receptor (Homo sapiens) (UniProt P41595+P28223+P28335); experiment: Inhibition of [3H]ketanserin binding to 5-hydroxytryptamine 2 receptor at 10e-5 M; format: protein assay
[6] = target: Serotonin 3 (5-HT3) receptor (Homo sapiens) (UniProt P46098+A5X5Y0+O95264+Q70Z44+Q8WXA8); experiment: Inhibition of [3H]- BRL 43 694 binding to 5-hydroxytryptamine 3 receptor at 10e-5 M; format: protein-complex assay
[7] = target: T2, Adenosine receptor A1 (Homo sapiens) (UniProt P30542); experiment: Inhibition of [3H]- N-6-CA binding to Adenosine A1 receptor at 10e-5 M
T2 sequence (whole entry): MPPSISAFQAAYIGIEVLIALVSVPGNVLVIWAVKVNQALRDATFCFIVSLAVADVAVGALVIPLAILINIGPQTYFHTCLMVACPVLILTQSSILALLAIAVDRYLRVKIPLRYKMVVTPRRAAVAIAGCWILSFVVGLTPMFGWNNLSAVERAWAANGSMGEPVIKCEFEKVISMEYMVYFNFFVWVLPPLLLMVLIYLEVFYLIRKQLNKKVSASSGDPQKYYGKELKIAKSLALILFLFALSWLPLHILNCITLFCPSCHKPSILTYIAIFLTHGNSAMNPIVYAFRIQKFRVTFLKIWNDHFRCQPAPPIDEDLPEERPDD

[8] = target: Adrenergic receptor alpha-2 (Homo sapiens) (UniProt P08913+P18825+P18089); experiment: Inhibition of [3H]- clonidine binding to Alpha-2 adrenergic receptor at 10e-5 M; format: protein assay
[9] = target: Adrenergic receptor alpha-1 (Homo sapiens) (UniProt P35348+P25100+P35368); experiment: Inhibition [3H]- prazosin binding to Alpha-1 adrenergic receptor at 10e-5 M; format: protein assay
[10] = target: T3, GABA-A receptor; anion channel (Homo sapiens) (UniProt P14867+P47870+P18507+P28472+P48169+Q99928+Q9UN88+P34903+O00591+O14764+Q8N1C3+P18505+P78334+P47869+P31644+Q16445); experiment: Inhibition of [3H]- flunitrazepam binding to GABA-A benzodiazepine receptor at 10e-5 M; format: protein-complex assay
[11] = target: T4, Adrenergic receptor beta (Homo sapiens) (UniProt P08588+P07550+P13945); experiment: Inhibition of [3H]- DHA binding to Beta adrenergic receptor; format: protein assay; details: concentration not given here
[12] = target: T3, GABA-A receptor; anion channel (Homo sapiens); experiment: Inhibition of [3H]- muscimol binding to Gamma-aminobutyric acid A (GABA-A) receptor at 10e-5 M; format: protein-complex assay
GABA B receptor [13] = target: T5, GABA B receptor (Rattus norvegicus, UniProt O88871+Q9Z0U4); experiment: (§2) Inhibition of [3H]CGP-27492 binding to Gamma-aminobutyric acid type B receptor of rat cortex
Procedure, shortened: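 Displacement of [3H]CGP27492 from rat cerebral cortex membranes, in triplicate. Nonspecific binding defined with 10 µM (R)-(-)-baclofen. IC50 obtained by computer curve fitting to a single-site model.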

[14] = target: Histamine H1 receptor (Homo sapiens) (UniProt P35367); experiment: Inhibition of [3H]- doxepine binding to histamine 1 receptor at 10e-5 M
[15] = The compound was tested for blockade of the monosynaptic reflexes in the hemisected neonatal spinal cord; format: functional, Rattus norvegicus
[16] = target: Muscarinic acetylcholine receptor (Homo sapiens) (UniProt P20309+P08173+P11229+P08172+P08912); experiment: Inhibition of [3H]CMD binding to muscarinic ACh receptor at 10e-5 M; format: protein assay
[17] = target: Mu-type opioid receptor (Homo sapiens) (UniProt P35372); experiment: Inhibition of [3H]- naloxone binding to mu-opiate receptor at 10e-5 M
Rattus norvegicus [18] = species on record: Rattus norvegicus; experiment: The compound was tested for inhibition of release of [3H]GABA from rat cortical slices after electrical stimulation.; format: functional
[19] = target: Substance-P receptor (Homo sapiens) (UniProt P25103); experiment: Inhibition of [3H]-substance P binding to Tachykinin receptor 1 at 10e-5 M
GABA-B receptor [20] = target: T6, GABA-B receptor (Homo sapiens, UniProt O75899+Q9UBS5); experiment: Inhibition of [3H]baclofen binding to Gamma-aminobutyric acid type B receptor of cat cerebellum; format: tissue-based, Felis catus; details: target entry is the homologue from another species
Procedure, shortened: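 Cat cerebellar synaptosomal membranes (200-300 µg protein), prepared by sucrose density gradient, lysis, freezing and repeated washes. […] Stopped by centrifugation and pellet counted. Run in triplicate. Nonspecific binding with 10 µM (R)-(-)-baclofen. IC50 from single-site curve fit.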

GABA B receptor [21] = target: T5, GABA B receptor; experiment: as §2; remark: listed apart in the source
GABA-B receptor [22] = target: T6, GABA-B receptor; experiment: Inhibition of [3H]-baclofen binding to Gamma-aminobutyric acid type B receptor of cat cerebellum; format: tissue-based, Felis catus; details: target entry is the homologue from another species
[23] = target: T1, Serotonin 2 (5-HT2) receptor (Homo sapiens); experiment: Ketanserin binding to 5-hydroxytryptamine 2 receptor at 10e-5 M; format: protein assay
Rattus norvegicus [24] = experiment: Deterioration of rotarod performance of rats 1-2 hour after peroral administration of compound; format: functional, organism-based; procedure, shortened: as §1
[25] = target: GABA-B receptor (Homo sapiens) (UniProt Q9UBS5+O75899); experiment: Inhibition of [3H]baclofen binding to Gamma-aminobutyric acid type B receptor of cat cerebellum at 10e-5 M; format: tissue-based; details: Felis catus, target entry is the homologue from another species
[26] = target: T4, Adrenergic receptor beta (Homo sapiens); experiment: Inhibition of [3H]- DHA binding to Beta adrenergic receptor at 10e-5 M; format: protein assay
GABA-B receptor [27] = target: T6, GABA-B receptor; experiment: Inhibition of [3H]CGP-27492 binding to cat Gamma-aminobutyric acid type B receptor; format: protein-complex assay, Felis catus; details: target entry is the homologue from another species
Rattus norvegicus [28] = experiment: Deterioration of rotarod performance of rats 1.2 hour after subcutaneous administration of compound; format: functional, organism-based

T1 sequence (P28223 whole entry, looked up): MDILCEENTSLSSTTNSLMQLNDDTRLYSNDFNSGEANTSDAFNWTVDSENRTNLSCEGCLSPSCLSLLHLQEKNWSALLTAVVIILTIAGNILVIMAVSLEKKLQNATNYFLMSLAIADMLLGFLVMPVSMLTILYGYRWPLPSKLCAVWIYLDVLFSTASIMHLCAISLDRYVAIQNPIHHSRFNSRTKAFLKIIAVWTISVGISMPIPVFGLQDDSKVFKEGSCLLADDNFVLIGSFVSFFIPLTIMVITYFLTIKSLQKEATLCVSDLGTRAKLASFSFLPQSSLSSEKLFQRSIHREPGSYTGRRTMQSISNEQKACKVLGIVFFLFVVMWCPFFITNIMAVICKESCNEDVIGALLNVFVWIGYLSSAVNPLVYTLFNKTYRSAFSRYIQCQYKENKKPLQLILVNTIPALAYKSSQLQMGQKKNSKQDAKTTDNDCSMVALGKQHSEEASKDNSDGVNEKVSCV
T1 sequence (P28335 whole entry, looked up): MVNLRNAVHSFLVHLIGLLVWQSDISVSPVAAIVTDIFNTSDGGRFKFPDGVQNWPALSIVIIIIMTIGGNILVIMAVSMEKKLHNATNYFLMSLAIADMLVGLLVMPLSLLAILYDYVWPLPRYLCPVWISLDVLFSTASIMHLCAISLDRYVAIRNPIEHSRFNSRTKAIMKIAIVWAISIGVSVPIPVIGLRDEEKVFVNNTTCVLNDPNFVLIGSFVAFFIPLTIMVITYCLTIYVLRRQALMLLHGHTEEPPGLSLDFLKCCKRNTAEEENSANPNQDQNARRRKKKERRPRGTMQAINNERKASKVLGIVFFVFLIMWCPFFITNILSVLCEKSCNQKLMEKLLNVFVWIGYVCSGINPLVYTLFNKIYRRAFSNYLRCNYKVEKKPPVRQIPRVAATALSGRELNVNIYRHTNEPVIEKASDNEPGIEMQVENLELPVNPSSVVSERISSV
T1 sequence (P41595 whole entry, looked up): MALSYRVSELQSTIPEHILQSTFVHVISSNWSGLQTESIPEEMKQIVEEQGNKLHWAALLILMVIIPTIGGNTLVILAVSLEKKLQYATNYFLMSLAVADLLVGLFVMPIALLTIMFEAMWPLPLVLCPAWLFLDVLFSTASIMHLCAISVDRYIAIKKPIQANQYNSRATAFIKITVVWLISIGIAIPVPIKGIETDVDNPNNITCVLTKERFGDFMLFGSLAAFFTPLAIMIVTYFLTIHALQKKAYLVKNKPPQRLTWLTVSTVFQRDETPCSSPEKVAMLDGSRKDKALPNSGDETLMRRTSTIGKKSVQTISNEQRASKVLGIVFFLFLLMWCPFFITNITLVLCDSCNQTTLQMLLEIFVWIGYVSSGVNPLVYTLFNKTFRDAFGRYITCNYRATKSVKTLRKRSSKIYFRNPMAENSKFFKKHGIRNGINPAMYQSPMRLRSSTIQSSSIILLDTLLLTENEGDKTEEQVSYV
T5 sequence (Q9Z0U4 whole entry): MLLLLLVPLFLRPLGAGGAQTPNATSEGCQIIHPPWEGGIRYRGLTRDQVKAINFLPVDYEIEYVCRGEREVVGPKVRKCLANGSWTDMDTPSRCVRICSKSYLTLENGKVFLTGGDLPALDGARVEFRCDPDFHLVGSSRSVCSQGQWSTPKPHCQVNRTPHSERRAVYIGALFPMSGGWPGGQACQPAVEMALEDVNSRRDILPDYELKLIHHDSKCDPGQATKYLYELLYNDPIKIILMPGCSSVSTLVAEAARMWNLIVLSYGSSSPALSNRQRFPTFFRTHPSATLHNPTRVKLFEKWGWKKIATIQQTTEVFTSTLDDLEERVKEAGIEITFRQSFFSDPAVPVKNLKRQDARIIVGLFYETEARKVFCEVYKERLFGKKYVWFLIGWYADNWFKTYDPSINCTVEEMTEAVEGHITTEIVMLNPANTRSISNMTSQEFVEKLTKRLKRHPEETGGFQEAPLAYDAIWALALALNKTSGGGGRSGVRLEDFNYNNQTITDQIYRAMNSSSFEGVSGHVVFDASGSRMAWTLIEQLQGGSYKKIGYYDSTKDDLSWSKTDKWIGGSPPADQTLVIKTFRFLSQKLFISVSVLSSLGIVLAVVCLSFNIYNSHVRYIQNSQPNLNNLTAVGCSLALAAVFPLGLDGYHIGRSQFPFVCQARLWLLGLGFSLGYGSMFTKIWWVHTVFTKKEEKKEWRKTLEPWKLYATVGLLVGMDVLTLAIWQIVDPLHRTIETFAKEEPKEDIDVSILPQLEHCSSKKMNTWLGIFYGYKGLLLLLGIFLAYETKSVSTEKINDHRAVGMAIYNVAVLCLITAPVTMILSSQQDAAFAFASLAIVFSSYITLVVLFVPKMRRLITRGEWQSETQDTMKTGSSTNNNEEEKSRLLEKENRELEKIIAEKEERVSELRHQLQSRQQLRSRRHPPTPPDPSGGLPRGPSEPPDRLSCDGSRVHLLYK
T5 sequence (O88871 whole entry): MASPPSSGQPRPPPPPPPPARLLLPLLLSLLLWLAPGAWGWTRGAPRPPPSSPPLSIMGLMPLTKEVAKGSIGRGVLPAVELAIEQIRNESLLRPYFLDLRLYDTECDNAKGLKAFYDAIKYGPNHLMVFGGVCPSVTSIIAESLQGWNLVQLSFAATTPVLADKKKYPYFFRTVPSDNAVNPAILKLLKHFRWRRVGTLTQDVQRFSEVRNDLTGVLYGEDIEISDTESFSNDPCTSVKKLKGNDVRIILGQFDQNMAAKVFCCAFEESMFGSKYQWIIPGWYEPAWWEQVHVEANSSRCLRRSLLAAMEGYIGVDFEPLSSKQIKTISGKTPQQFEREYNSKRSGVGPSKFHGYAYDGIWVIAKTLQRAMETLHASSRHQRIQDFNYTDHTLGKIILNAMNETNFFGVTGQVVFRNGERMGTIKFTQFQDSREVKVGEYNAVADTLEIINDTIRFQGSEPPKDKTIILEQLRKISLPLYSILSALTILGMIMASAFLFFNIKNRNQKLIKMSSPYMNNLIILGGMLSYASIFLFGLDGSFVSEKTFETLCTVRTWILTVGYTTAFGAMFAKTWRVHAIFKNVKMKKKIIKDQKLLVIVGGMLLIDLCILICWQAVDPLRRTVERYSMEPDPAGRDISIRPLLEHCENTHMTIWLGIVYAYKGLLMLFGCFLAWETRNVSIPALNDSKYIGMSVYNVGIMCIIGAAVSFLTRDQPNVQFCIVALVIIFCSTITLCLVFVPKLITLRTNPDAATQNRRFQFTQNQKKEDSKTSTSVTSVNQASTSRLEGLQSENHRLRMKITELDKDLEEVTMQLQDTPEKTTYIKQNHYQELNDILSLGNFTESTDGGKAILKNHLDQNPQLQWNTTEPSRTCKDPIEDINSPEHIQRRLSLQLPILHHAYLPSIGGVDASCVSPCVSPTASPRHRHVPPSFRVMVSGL
Sequence of Substance-P receptor (Homo sapiens) (P25103 whole entry): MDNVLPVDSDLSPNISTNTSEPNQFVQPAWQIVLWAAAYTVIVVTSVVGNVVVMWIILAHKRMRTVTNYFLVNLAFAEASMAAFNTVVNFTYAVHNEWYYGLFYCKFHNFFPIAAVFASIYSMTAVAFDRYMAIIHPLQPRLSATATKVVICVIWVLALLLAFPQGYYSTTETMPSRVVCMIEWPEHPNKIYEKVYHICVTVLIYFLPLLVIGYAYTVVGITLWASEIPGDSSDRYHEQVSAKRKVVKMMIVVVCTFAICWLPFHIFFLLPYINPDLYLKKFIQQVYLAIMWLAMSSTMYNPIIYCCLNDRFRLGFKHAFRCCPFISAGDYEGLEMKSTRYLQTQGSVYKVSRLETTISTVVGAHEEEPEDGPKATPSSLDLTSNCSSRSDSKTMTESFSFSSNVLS
Sequence of Mu-type opioid receptor (Homo sapiens) (P35372 whole entry): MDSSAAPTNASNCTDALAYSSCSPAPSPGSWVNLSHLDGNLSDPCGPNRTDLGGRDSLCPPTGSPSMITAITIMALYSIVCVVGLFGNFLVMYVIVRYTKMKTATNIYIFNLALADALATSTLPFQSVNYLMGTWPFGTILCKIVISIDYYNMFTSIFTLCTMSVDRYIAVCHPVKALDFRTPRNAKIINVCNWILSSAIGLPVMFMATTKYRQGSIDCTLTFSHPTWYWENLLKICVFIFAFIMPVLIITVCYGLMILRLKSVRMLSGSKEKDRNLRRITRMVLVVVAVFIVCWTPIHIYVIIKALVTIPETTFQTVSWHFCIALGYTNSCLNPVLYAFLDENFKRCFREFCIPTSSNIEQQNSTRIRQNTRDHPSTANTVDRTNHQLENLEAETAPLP
Sequence of Histamine H1 receptor (Homo sapiens) (P35367 whole entry): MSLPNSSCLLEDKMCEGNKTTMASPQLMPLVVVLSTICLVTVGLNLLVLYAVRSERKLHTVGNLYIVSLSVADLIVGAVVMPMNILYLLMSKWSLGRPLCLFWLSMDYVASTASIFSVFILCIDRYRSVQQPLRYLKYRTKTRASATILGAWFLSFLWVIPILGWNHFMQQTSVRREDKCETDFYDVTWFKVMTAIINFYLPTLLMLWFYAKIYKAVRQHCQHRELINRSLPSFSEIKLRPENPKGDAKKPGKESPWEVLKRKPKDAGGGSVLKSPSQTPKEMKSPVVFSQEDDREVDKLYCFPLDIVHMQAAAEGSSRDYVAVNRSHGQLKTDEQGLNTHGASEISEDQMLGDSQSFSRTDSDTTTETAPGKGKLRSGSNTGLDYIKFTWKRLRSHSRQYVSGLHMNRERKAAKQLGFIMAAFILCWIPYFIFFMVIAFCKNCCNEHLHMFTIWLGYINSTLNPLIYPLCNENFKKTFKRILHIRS

SMILES: NCC(CC(=O)O)c1ccc(Cl)cc1 (racemic) [BACLOFEN]
- IC50 ([1]; read-out: IC50): 1050 µM
- EC50 (Rattus norvegicus [2]): 52 µM/kg
- EC50 (Rattus norvegicus [3]): 24 µM/kg

SMILES: CP(=O)(O)C[C@@H](O)CN
- inhibition [4]: 7%
- inhibition [5]: 36%
- inhibition [6]: 0%
- inhibition [7]: 16%
- inhibition [8]: 0%
- inhibition [9]: 0%
- inhibition [10]: 0%
- inhibition [11]: 9%
- inhibition [12]: 0%
- IC50 (GABA B receptor [13]): 0.045 µM
- inhibition [14]: 22%
- IC50 [15]: 0.161 µM
- inhibition [16]: 0%
- inhibition [17]: 0%
- EC50 (Rattus norvegicus [2]): 36 µM/kg
- EC50 (Rattus norvegicus [3]): 2 µM/kg
- IC50 (Rattus norvegicus [18]): 0.4 µM
- inhibition [19]: 7%

SMILES: NCC(C[PH](=O)O)c1ccc(Cl)cc1 (centres undefined)
- IC50 (GABA-B receptor [20]): 0.039 µM
- EC50 (Rattus norvegicus [3]): 19 µM/kg

SMILES: CCP(=O)(O)CCCN
- IC50 (GABA B receptor [21]): 1.98 µM
- IC50 [1]: Not Active
- IC50 (GABA-B receptor [22]): 1.35 µM

SMILES: CP(=O)(O)CCCN
- inhibition [4]: 46%
- inhibition [23]: 0%
- inhibition [6]: 0%
- inhibition [7]: 6%
- inhibition [8]: 9%
- inhibition [9]: 6%
- inhibition [10]: 0%
- inhibition [11]: 0%
- inhibition [12]: 0%
- IC50 [1]: Not Active
- inhibition [14]: 30%
- IC50 [15]: 0.05 µM
- inhibition [16]: 0%
- inhibition [17]: 0%
- EC50 (Rattus norvegicus [3]): 2 µM/kg
- IC50 (Rattus norvegicus [18]): 0.45 µM
- inhibition [19]: 2%

SMILES: NC[C@@H](CC(=O)O)c1ccc(Cl)cc1
- IC50 ([1]; read-out: IC50): 1560 µM
- EC50 (Rattus norvegicus [3]): > 200 µM/kg
- EC50 (Rattus norvegicus [24]): > 200 µM/kg
- IC50 (Rattus norvegicus [18]): 213 µM

SMILES: NCCC(c1ccccc1)[PH](=O)O (centres undefined)
- inhibition [25]: 10%

SMILES: CP(=O)(O)C(CCN)C(F)(F)F (centres undefined)
- IC50 (GABA B receptor [13]): 67.6 µM

SMILES: NCCC[PH](=O)O
- inhibition [4]: 13%
- inhibition [5]: 0%
- inhibition [7]: 2%
- inhibition [9]: 16%
- inhibition [10]: 24%
- inhibition [26]: 0%
- inhibition [12]: 65%
- IC50 (GABA B receptor [21]): 0.0054 µM
- IC50 ([1]; read-out: IC50): 1.7 µM
- IC50 (GABA-B receptor [22]): 0.0024 µM
- inhibition [14]: 0%
- IC50 [15]: 60 µM
- inhibition [16]: 27%
- inhibition [17]: 0%
- EC50 (Rattus norvegicus [3]): > 813 µM/kg
- IC50 (Rattus norvegicus [18]): 0.106 µM
- inhibition [19]: 9%

SMILES: CP(=O)(O)C[C@H](O)CN
- IC50 (GABA B receptor [13]): 0.152 µM
- IC50 [15]: 0.425 µM
- EC50 (Rattus norvegicus [2]): 135 µM/kg
- EC50 (Rattus norvegicus [3]): 13 µM/kg
- IC50 (Rattus norvegicus [18]): 0.6 µM

SMILES: CC(CCN)P(C)(=O)O (centres undefined)
- IC50 (GABA B receptor [13]): 0.14 µM
- IC50 (GABA-B receptor [27]): 0.166 µM

SMILES: NCC(C[PH](=O)O)c1ccc(F)cc1 (centres undefined)
- IC50 (GABA-B receptor [20]): 0.36 µM

SMILES: CP(=O)(O)CC(O)CN (centres undefined)
- IC50 (GABA B receptor [13]): 0.077 µM
- IC50 (GABA-B receptor [27]): 0.029 µM

SMILES: CP(=O)(O)/C=C/CN
- IC50 (GABA B receptor [13]): 0.665 µM

SMILES: CP(=O)(O)C(O)CCN (centres undefined)
- IC50 (GABA B receptor [13]): 1.16 µM

SMILES: NCC(C[PH](=O)O)c1ccccc1 (centres undefined)
- IC50 (GABA-B receptor [20]): 0.88 µM

SMILES: NCCCP(=O)(O)O
- IC50 (GABA B receptor [13]): 6.81 µM

SMILES: NCC(O)(C[PH](=O)O)c1ccc(Cl)cc1 (centres undefined)
- IC50 (GABA B receptor [13]): 0.065 µM

SMILES: NCCCP(=O)(O)CO
- IC50 (GABA B receptor [13]): 1.05 µM

SMILES: NCCCP(=O)(O)C(F)F
- IC50 (GABA B receptor [13]): 0.089 µM
- EC50 (Rattus norvegicus [3]): 22 µM/kg
- IC50 (Rattus norvegicus [18]): 10.6 µM

SMILES: NC[C@H](CC(=O)O)c1ccc(Cl)cc1 [ARBACLOFEN]
- IC50 ([1]; read-out: IC50): 964 µM
- IC50 [15]: 0.325 µM
- EC50 (Rattus norvegicus [3]): 9 µM/kg
- EC50 (Rattus norvegicus [28]): 16 µM/kg
- IC50 (Rattus norvegicus [18]): 0.33 µM

SMILES: NCC(O)C[PH](=O)O (centres undefined)
- IC50 (GABA-B receptor [22]): 0.018 µM

SMILES: CP(=O)(O)/C=C\CN
- IC50 (GABA B receptor [13]): 16.6 µM

SMILES: CCC(CCN)P(C)(=O)O (centres undefined)
- IC50 (GABA B receptor [13]): 18.5 µM

SMILES: NCC(O)CP(=O)(O)C(F)F (centres undefined)
- IC50 (GABA B receptor [13]): 0.213 µM
